# Shown are actives, neighbours in structure and some others; about 3.5% of the full set was active somewhere.
# RGS4 pot = RGS4 potentiation or activation; HEK293 M3R/inducible RGS4, carbachol calcium flux Fluo4; active compounds read low; B-score at 10 µM; 310,000 compounds, 0.92% hits;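 active = B-score of the integrated calcium signal more than 4 SD below the library mean, with starting fluorescence not abnormally high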;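 also: negative B-score means reduced calcium response which marks RGS4 activation or potentiation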
#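 Reagent: ECmax carbachol challenge; Test system: M3R-expressing HEK293 line, RGS4 induced by doxycycline; Schedule: overnight RGS4 induction, 30 min dye load 37 °C, 20 min compound RT; Detection: calcium dye Fluo4 fluorescence; Read-out: Agonist-evoked peak-minus-minimum fluorescence over baseline, integrated ratio, B score.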
# MrgX1 ag = agonists of human MrgX1 receptor | Q96LB2 | MrgX1-HEK293 cells, Fluo-4 calcium fluorescence, agonist mode; active compounds read high | B-score at 10 µM | 310,000 compounds, 0.44% hits;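 active = calcium response B-score plate-corrected fluorescence ratio at least 3 library SD, with starting fluorescence B-score inside 5 SD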
# Target sequence (Q96LB2 whole entry, looked up): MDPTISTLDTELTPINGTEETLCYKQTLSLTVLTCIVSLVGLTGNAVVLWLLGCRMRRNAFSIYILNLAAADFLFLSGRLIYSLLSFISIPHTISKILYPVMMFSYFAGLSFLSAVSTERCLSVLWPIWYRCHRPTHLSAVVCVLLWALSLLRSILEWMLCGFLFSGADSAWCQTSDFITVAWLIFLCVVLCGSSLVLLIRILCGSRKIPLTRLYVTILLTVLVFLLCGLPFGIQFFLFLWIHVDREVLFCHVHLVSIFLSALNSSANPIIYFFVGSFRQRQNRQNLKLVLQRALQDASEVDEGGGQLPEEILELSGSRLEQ
#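 Material: MrgX1-expressing HEK293 cells / Dosing: compound as first of three additions / Incubation: overnight seeding, then 1 h dark dye loading / Signal: Fluo-4 NW calcium fluorescence / Evaluation: B-scored fluorescence response ratio / Benchmarks: positive and negative control wells on each plate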
# MrgX1 allo act = allosterically activates human MrgX1 receptor signaling; MrgX1-HEK293, Fluo-4 calcium flux, FDSS; active compounds read high; B-score at 10 µM; 310,000 compounds, 0.63% hits;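 active = plate-corrected calcium response at least 3 library SD above typical, normal starting fluorescence, not activating the receptor alone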;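 also: compound read alongside a low EC10 to EC30 dose of BAM8-22 agonist; peak minus trough fluorescence over baseline measured at the second addition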
# MrgX1 antag = antagonists of human MrgX1 receptor; Q96LB2; MRGX1-HEK293 calcium flux, Fluo-4, BAM8-22 antagonism; active compounds read low; B-score at 10 µM; 310,000 compounds, 1.3% hits;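 active = calcium-response B-score plate-corrected more than 3 library SD below zero, starting fluorescence within 5 deviations, no agonist response on first addition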;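 also: peak minus trough fluorescence over baseline after final BAM8-22 challenge near maximal dose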
# RGS4 block = human RGS4 inhibition; P49798; HEK293 M3R/RGS4 inducible, Fluo-4 calcium flux; active compounds read high; triggered by carbachol at its EC20; B-score at 10 µM; 310,000 compounds, 0.45% hits; AID 463165;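 active = B-score, a plate-corrected calcium signal, over three deviations above library mean, with baseline fluorescence within five deviations of library mean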;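 also: RGS4 expression induced by doxycycline in cells with stable M3 receptor; B-score is computed from the integrated fluorescence ratio over baseline after carbachol; higher B-score means a larger calcium signal and so more RGS4 inhibition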
# Target sequence (P49798 whole entry, looked up): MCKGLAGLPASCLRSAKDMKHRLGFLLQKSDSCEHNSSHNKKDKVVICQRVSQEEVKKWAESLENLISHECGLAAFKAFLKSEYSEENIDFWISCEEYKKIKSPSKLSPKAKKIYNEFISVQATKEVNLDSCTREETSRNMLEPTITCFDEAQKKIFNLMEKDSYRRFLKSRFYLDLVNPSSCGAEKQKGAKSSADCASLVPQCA
# MrgX1 antag conf = reconfirmed antagonist of human MrgX1 receptor signaling; shares compounds with MrgX1 antag; MrgX1-HEK293, BAM8-22 calcium flux, Fluo-4; active compounds read low; remaining BAM8-22 calcium response % of control (active compounds read low), % at 10 µM; 2,300 compounds, 19% hits; AID 602420;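 active = remaining agonist calcium response no higher than 100% minus 3 SD of agonist-only control wells, with starting fluorescence near control levels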;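 also: agonist BAM8-22 given at a near maximal EC90 to ECmax level; peak minus minimum fluorescence divided by baseline after agonist addition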
# HEK293 Ca flux = MrgX1 antagonist counter-screen hit in parental HEK293 cells; fluorescence ratio F(max-min)/F0 at 10 µM; Fluo-4 calcium fluorescence, FDSS; 4,000 compounds, 2% hits; shares compounds with MrgX1 antag;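 active = duplicate-averaged calcium fluorescence ratio at least three times the standard deviation of buffer wells, a nonspecific response in parental cells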
# HEK293 Ca counter = activity in parental HEK293 cells without MrgX1; parental HEK293 calcium flux, Fluo-4 fluorescence ratio; active compounds read high; AID 624114; shares compounds with MrgX1 antag; 4,000 compounds, 0.4% hits; fluorescence ratio F(max-min)/F0 at 10 µM;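 active = calcium fluorescence ratio, averaged over duplicates, at least 3 SD of the buffer-well ratio, meaning a nonspecific response in receptor-free cells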;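 also: untransfected parental HEK293 lacking MrgX1 used as counterscreen for MrgX1 allosteric activators; fluorescence change taken during the second addition on a kinetic imager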
# HEK293 Ca cntr2 = MrgX1 activator counter-screen hit in parental HEK293 cells | shares compounds with MrgX1 antag | Fluo-4 calcium fluorescence (FDSS); active compounds read high | fluorescence ratio F(max-min)/F0 at 10 µM | 4,000 compounds, 8.7% hits | AID 624115;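 active = calcium fluorescence ratio at least three times the spread of buffer wells, meaning a non-specific response in parental cells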
# Numbers without * were called inactive; i = inactive; nt = no result shown.
SMILES,RGS4 pot,MrgX1 ag,MrgX1 allo act,MrgX1 antag,RGS4 block,MrgX1 antag conf,HEK293 Ca flux,HEK293 Ca counter,HEK293 Ca cntr2
Cc1ccc(Cc2nc(-c3cccnc3)no2)cc1,i,i,i,-4.8*,i,i,i,i,i
Cc1ccc(NS(=O)(=O)c2ccc(N3C(=O)CCC3=O)cc2)cc1,i,i,i,-5.4*,i,i,i,i,i
Cc1nn(C)c(-c2n[nH]c(=S)n2-c2ccccc2)c1Cl,i,i,i,-4.7*,i,i,i,i,i
CC(Oc1ccc(Cl)cc1)C(=O)Nc1ccc(S(=O)(=O)Nc2nccs2)cc1 (centres undefined),i,i,i,-5.6*,i,i,i,i,51*
Cc1ccccc1C(=O)OC1CCCN(C)C1 (centres undefined),i,i,i,i,i,nt,nt,nt,nt
COC(c1ccccc1)c1nnc(CCC(=O)N2CCN(C3CCCC3)CC2)o1 (centres undefined),i,i,i,-6.3*,i,i,i,i,i
CCOC(=O)C1=C(C)Nc2nc(C)nn2C1c1ccc(OC)c(OC)c1 (centres undefined),i,i,i,-6.7*,i,i,i,i,i
CN(C)S(=O)(=O)c1ccc2c(c1)C(CC(=O)O)OC2=O (centres undefined),i,i,i,-4.5*,i,i,i,i,i
COc1ccc2nc(C)cc(NCc3ccc(F)cc3)c2c1,i,i,i,-8.4*,i,i,i,i,i
CCOc1ccccc1NC(=O)CCC(=O)Nc1ccc2nc(N3CCN(C)CC3)cc(C)c2c1,i,i,i,-5.1*,i,i,i,i,i
CCc1ccccc1NC(=O)CSc1nnc(-c2ccco2)n1N,i,i,i,-6.7*,i,i,i,i,i
C=CCN(C(=O)CCC(=O)Nc1cc(C)on1)C(C(=O)NC1CCCC1)c1ccc(CC)cc1 (centres undefined),i,i,i,i,i,nt,nt,nt,nt
CCOC(=O)c1sc2cc([N+](=O)[O-])cc(SCCO)c2c1N,i,i,i,i,i,nt,nt,nt,nt
Cc1cc(C)n(-c2nc3ccccc3nc2Nc2ccc(CC(=O)O)cc2)n1,i,i,i,-7.6*,i,i,i,i,i
COc1ccc(NC(=O)CSc2nc(=O)n(CCN3CCOCC3)c3c2CCC3)c(OC)c1,i,i,i,-7.6*,i,i,i,i,i
COc1ccc(Cl)cc1NC(=O)CN(C)C(=O)Cc1ccsc1,i,i,i,-6.8*,i,i,i,i,i
Cc1cccc(C)c1OC(=O)CN(c1ccc(Cl)cc1)S(C)(=O)=O,i,i,i,-7.1*,i,i,i,i,i
O=c1[nH]nc(SCc2nc3ccccc3s2)n1C1CC1,i,i,i,i,i,nt,nt,nt,nt
CCSc1nc2sc3c(c2c(=O)n1CC)CC(C)(C)OC3,i,i,i,-7.1*,i,i,i,i,i
CCN(C(=O)COc1ncnc2scc(-c3ccc(F)cc3)c12)C1CCS(=O)(=O)C1 (centres undefined),i,i,i,i,i,nt,nt,nt,nt
CCC1(c2ccc(F)cc2)NC(=O)N(CC(=O)c2cc(C)n(C3CC3)c2C)C1=O (centres undefined),i,i,i,-6.3*,i,i,i,i,51*
Cc1ccc(-c2nc(=O)[nH]c3ccc(Br)cc23)cc1,i,i,i,i,i,nt,nt,nt,nt
Cc1cc2c(C)nc3ccccc3c2o1,i,i,i,-4.7*,i,i,i,i,i
O=C(C1CCCCC1)N1CCN(c2ccnc3cc(Cl)ccc23)CC1,i,i,i,-12*,i,i,i,i,i
CS(=O)(=O)N1CC2CCCN2c2ccc(C(F)(F)F)cc21 (centres undefined),i,i,i,i,i,nt,nt,nt,nt
SMILES,RGS4 pot,MrgX1 ag,MrgX1 allo act,MrgX1 antag,RGS4 block,MrgX1 antag conf,HEK293 Ca flux,HEK293 Ca counter,HEK293 Ca cntr2
COC(=O)CCc1c(C)c(C(=O)c2cc(F)c(F)c(F)c2F)c2ccccn12,i,i,i,i,i,nt,nt,nt,nt
COc1cc(OC)cc(C(=O)Nc2ccc3c(c2)n(C)c(=O)n3C)c1,i,i,i,i,i,nt,nt,nt,nt
Cc1ccc(Nc2nc(C(=O)N3CCC(C(=O)N4CCN(C)CC4)CC3)cs2)cc1,i,i,i,-8.2*,i,i,i,i,i
COc1ccc(NC(=O)NC2(C(=O)N3CCCCCC3)CCCCC2)cc1,i,i,i,i,i,nt,nt,nt,nt
Cn1cnnc1SCC(=O)NCc1cccc(C(F)(F)F)c1,i,i,i,-6.5*,i,i,i,i,i
Cc1ccc(NC(=S)NCCc2ccc(F)cc2)c(C)c1,i,i,i,-6.2*,i,i,i,i,i
O=C(Nc1ccc2nn(-c3ccccc3)nc2c1)c1cccnc1,i,i,i,-5.7*,i,84%*,i,i,i
O=C(COC(=O)c1ccc(S(=O)(=O)NCc2ccco2)cc1)Nc1ncc(Cl)cc1Cl,i,i,i,i,i,nt,nt,nt,nt
CCC(NC(=O)c1ccccc1NC(=O)c1ccco1)C(=O)O (centres undefined),i,i,i,-7.6*,i,i,i,i,i
O=C(Nc1ccc(CN2CCOCC2)cc1)c1cc2ccccn2n1,i,i,i,-4.9*,i,i,i,i,i
COc1ccc(C(=O)COC(=O)CCN2C(=O)[C@@H]3[C@H](C2=O)[C@@H]2C[C@H]3C(Br)C2Br)cc1 (some centres undefined),i,i,i,i,i,nt,nt,nt,nt
CCOC(=O)c1cc(NC(=O)N(CC)C2CCCCC2)c(C)nc1C,i,i,i,i,i,nt,nt,nt,nt
COc1cccc(OCc2nnc(SCC(=O)NCc3ccco3)n2CCc2ccccc2)c1,i,i,i,i,i,nt,nt,nt,nt
COC(=O)Cc1c(O)ccn(CCc2ccc(S(N)(=O)=O)cc2)c1=O,i,i,i,i,i,nt,nt,nt,nt
